The values below come from PubChem BioAssay.

As a reminder, the viability is a read-out of living cells in per cent, often relative to untreated cells. The inhibition is the drop in the measured response relative to a control, in per cent.

Active and inactive are the calls of the source. Cut-off read from the data, not from the text of the source, unless noted: active = inhibition above about 30%; inactive = the rest.

Test [1] is described as follows: Her2 expression decrease, cell viability multiplex – SKBR3 breast tumor cells, AlphaScreen, ATP viability, primary screen (AID 461;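 active = Her2 level under about 52% in both replicate screens, with viability over 70% of control, limit read from the data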;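 for Her2 level: lower value means less Her2 protein in the cells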;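 for viability: percent of carrier control wells set as 100% viability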). The settings on record: SKBR3 Her2 protein level, 18-24 h, measured here: SKBR3 viability, ATP luminescence, at 10 µM. (In general: In Alpha technology, singlet oxygen from a donor bead excites a nearby acceptor bead.)
Test [2] deals with Receptor tyrosine-protein kinase erbB-2 (Homo sapiens) (UniProt P04626). Described as above. Conditions: 18-24 h, at 10 µM, stronger effect = lower value.
The nature of test [3]: reduced viability of SK-BR-3 breast cancer cells – cell-based, 24 h, human, pilot screen (AID 572;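 active = viability at or below 10% of carrier control in both of two separate runs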;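 note: compound exposure lasted between 18 and 24 h rather than exactly 24 h; 100% = carrier-treated control wells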). Conditions: SK-BR-3 viability, CellTiter-Glo luminescence, at 10 µM, stronger effect = lower value.
Test [4] is described as follows: HUVEC growth inhibition – cell-based, human, primary screen (AID 575;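 active = viability at or below 30% in both replicate assays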;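 note: 100% = median of untreated cell wells with 0.1% DMSO on each plate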). Conditions: HUVEC proliferation, CellTiter-Glo luminescence, 72 h; at 10 µM; stronger effect = lower value. An outline of the steps: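 Assay system: primary human umbilical vein endothelial cells / Buffer or medium: endothelial basal medium with 2% FBS plus growth supplements / Compound dosing: one dose, 10 µM final, 0.1% DMSO / Timing: 72 h treatment at 37 °C / Signal: CTG luminescence / Benchmarks: 32 DMSO-only cell-control wells (high), 32 MePR drug-control wells (low) per plate / Plate: collagen-coated 384-well format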
A general note: In ATP-based viability assays light output follows the ATP content of the culture.

A short description of test [5]: H69AR cell proliferation blockers – human, duplicate replicates, primary screen (AID 580;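 active = viability at or under a set limit in both replicates, limit being median viability minus 3 SD, cut at about 48% in these data, passing the limit was not always enough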;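 note: 100% = mean luminescence of untreated wells and 0% = no signal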). The settings on record: H69AR lung tumor cells viability, ATP luminescence, 72 h; at 10 µM; stronger effect = lower value.
Test [6] can be described thus: MRP1 drug-resistance reversers in H69AR cells – cell-based, doxorubicin co-treatment, pilot screen (AID 601;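 active = viability loss from added drug above about 55%, and viability with drug at most 40%, in both replicates, limit read from the data, passing the limit was not always enough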). Conditions: CellTiter-Glo, 72 h, at 10 µM; for differential viability (reversal): stronger effect = higher value.
Test [7] in a line: yeast transport mutant growth inhibition pilot in 384-well plates, post-Golgi transport modulator project (AID 636; in the data active = inhibition above about 31%). Conditions: absorbance 615 nm, about 18 h, stronger effect = higher value.
Test [8] is described as follows: growth suppression of yeast trafficking mutant, preliminary HTS, modulators of trafficking downstream of Golgi apparatus project, 1536-format plate, OD 615 nm (AID 637). Conditions: yeast transport mutant growth, absorbance 615 nm, 18 h; stronger effect = higher value.
[9] abbreviates: H69AR cells + 2 uM doxorubicin, measured here: viability with 2 uM doxorubicin, stronger effect = lower value.
[10] abbreviates: H69AR cells, compound alone cytotoxicity.

Chain of Receptor tyrosine-protein kinase erbB-2 (Homo sapiens) (P04626 whole entry, looked up): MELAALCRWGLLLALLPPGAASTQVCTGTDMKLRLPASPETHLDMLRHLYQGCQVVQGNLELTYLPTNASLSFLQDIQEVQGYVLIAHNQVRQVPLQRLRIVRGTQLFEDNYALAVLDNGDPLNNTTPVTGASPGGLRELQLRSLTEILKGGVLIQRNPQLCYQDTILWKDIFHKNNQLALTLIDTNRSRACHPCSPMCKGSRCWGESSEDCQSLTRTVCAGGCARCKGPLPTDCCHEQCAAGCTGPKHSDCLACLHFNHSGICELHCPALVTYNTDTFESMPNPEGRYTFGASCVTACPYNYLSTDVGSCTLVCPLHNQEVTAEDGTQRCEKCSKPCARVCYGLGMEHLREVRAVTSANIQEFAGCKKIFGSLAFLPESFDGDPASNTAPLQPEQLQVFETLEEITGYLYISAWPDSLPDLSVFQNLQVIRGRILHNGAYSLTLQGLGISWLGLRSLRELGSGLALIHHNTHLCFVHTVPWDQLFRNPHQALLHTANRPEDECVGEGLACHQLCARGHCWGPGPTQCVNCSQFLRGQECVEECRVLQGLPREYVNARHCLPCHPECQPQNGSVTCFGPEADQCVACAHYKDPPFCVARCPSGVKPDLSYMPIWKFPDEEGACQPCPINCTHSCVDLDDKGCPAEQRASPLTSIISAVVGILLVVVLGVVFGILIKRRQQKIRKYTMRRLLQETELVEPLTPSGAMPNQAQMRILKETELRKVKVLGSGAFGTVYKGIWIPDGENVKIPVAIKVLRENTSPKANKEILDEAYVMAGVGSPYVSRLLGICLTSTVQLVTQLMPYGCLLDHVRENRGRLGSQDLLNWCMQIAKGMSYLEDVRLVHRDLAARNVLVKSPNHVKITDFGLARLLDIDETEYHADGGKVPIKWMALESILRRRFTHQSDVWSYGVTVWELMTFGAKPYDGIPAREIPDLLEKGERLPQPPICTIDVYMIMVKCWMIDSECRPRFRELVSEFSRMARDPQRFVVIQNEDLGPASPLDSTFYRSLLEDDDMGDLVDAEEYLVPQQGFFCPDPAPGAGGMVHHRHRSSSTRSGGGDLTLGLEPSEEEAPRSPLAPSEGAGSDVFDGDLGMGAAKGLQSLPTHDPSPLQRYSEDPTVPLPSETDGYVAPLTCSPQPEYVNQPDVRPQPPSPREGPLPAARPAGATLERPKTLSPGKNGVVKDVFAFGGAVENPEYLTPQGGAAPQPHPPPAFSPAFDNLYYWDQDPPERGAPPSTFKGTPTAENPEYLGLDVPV

Consider `O=C(NCCC1=CCCCC1)N[C@@H](Cc1ccccc1)C(=O)O`, for which the viability in test [1] is 104%; in test [3], 104% (inactive); in test [4], 100% (inactive); in test [5], 108% (inactive); in test [6] (setting [9]), 93.5%; in test [6] (setting [10]) it was 108%. For the same compound, the Her2 level in test [2] was 114% (inactive). In addition, the differential viability (reversal) in test [6] (H69AR cells + 2 uM doxorubicin) was 14.2% (inactive). Also, the results for the inhibition in test [7] and in test [8] were 0.13% (inactive) and 0.16% (inactive), respectively.
With `C=CCc1c(C)nc(SC)nc1Nc1ccc(C(=O)O)cc1`, the viability in test [1] is 106%; in test [3], 106% (inactive); in test [4], 84.2% (inactive); in test [5] it was 86.9% (inactive); in test [6] (setting [9]) it was 85.7%; in test [6] (setting [10]), 86.9%. Further, the Her2 level in test [2] is 74.5% (inactive). Besides, in test [6] (H69AR cells + 2 uM doxorubicin), the differential viability (reversal) was 1.22% (inactive). The inhibition in test [7] is -6.89% (inactive); in test [8] it was 3.28% (inactive).
On to `Cc1ccccc1C1CC(c2ccccc2)Nc2ncnn21` (stereo not given), for which the viability in test [1] is 90%; in test [3] it was 90% (inactive); in test [4] it was 94.8% (inactive); in test [5] it was 64.2% (inactive); in test [6] (setting [9]), 95.3%; in test [6] (setting [10]) it was 64.2%. In addition, the Her2 level in test [2] was 87.5% (inactive). Further, in test [6] (H69AR cells + 2 uM doxorubicin), the differential viability (reversal) is -31.1% (inactive). For the same compound, the figures for the inhibition in test [7] and in test [8] were 1.47% (inactive) and -6.39% (inactive), respectively.
For `CC1(C(=O)CSc2nc3ccccc3s2)CCC(=O)O1` (stereo not given), the viability was 107% in test [1]; 107% (inactive) in test [3]; 73.2% (inactive) in test [4]; 90.1% (inactive) in test [5]; 87% in test [6] (setting [9]); 90.1% in test [6] (setting [10]). Moreover, the Her2 level in test [2] is 89% (inactive). In addition, the differential viability (reversal) in test [6] (H69AR cells + 2 uM doxorubicin) is 3.12% (inactive). Further, the inhibition is -7.4% (inactive) in test [7] and -3.17% (inactive) in test [8].
As for `CCOC(=O)CSc1nc2ccccc2c(=O)n1CCN1CCOCC1`, the viability in test [1] is 92.5%; in test [3], 92.5% (inactive); in test [4], 87.6% (inactive); in test [5], 95.4% (inactive); in test [6] (setting [9]), 84.4%; in test [6] (setting [10]), 95.4%. Besides, the Her2 level in test [2] was 87.5% (inactive). Besides, the differential viability (reversal) in test [6] (H69AR cells + 2 uM doxorubicin) was 11% (inactive). Besides, the inhibition in test [7] was 0% (inactive); in test [8], -6.19% (inactive).
In the case of `CN1CCN(CCCNC(=O)C2CC(=O)N(C3CCCCC3)C2)CC1` (stereo not given), the viability in test [1] is 106%; in test [3], 106% (inactive); in test [4], 88.8% (inactive); in test [5] it was 91.4% (inactive); in test [6] (setting [9]) it was 95.2%; in test [6] (setting [10]), 91.4%. Moreover, the Her2 level in test [2] is 90% (inactive). Also, the differential viability (reversal) in test [6] (H69AR cells + 2 uM doxorubicin) was -3.83% (inactive). Also, the inhibition was -4.47% (inactive) in test [7] and 3.06% (inactive) in test [8].
As to `CC(=O)c1ccc(OC(=O)c2cccs2)cc1`, the viability in test [1] is 86%; in test [3], 86% (inactive); in test [4], 94.1% (inactive); in test [5] it was 105% (inactive); in test [6] (setting [9]) it was 110%; in test [6] (setting [10]) it was 105%. Also, the Her2 level in test [2] is 94.5% (inactive). Also, in test [6] (H69AR cells + 2 uM doxorubicin), the differential viability (reversal) was -5.42% (inactive). Moreover, the inhibition in test [7] was -3.11% (inactive); in test [8], 3.61% (inactive).
On to `Cc1nc2c(C(=O)O)cnn2c(C)c1Cc1ccccc1F`, for which the viability in test [1] was 97.5%; in test [3] it was 97.5% (inactive); in test [4], 70.6% (inactive); in test [5] it was 87.4% (inactive); in test [6] (setting [9]), 84.8%; in test [6] (setting [10]) it was 87.4%. In test [2], the Her2 level was 141% (inactive). Besides, the differential viability (reversal) in test [6] (H69AR cells + 2 uM doxorubicin) is 2.52% (inactive). In addition, the results for the inhibition in test [7] and in test [8] were 1.84% (inactive) and -8.33% (inactive), respectively.
Turning to `COC(=O)c1[nH]c2cccc(C)c2c1NC(=O)CN1CCCc2ccccc21`, the viability in test [1] is 77.5%; in test [3], 77.5% (inactive); in test [4], 67.1% (inactive); in test [5], 78.8% (inactive); in test [6] (setting [9]) it was 76.7%; in test [6] (setting [10]), 78.8%. The Her2 level in test [2] was 92% (inactive). Moreover, in test [6] (H69AR cells + 2 uM doxorubicin), the differential viability (reversal) was 2.1% (inactive). The inhibition in test [7] is -1.47% (inactive); in test [8] it was 2.79% (inactive).
With `CSc1nnc2n(CCc3ccccc3)c(=O)c3c4c(sc3n12)CCCC4`, the viability in test [1] is 104%; in test [3], 104% (inactive); in test [4] it was 96.3% (inactive); in test [5], 102% (inactive); in test [6] (setting [9]), 76%; in test [6] (setting [10]), 102%. Besides, the Her2 level in test [2] was 94% (inactive). For the same compound, the differential viability (reversal) in test [6] (H69AR cells + 2 uM doxorubicin) was 25.7% (inactive). Moreover, the inhibition in test [7] is -1.45% (inactive); in test [8], 0.16% (inactive).
In the case of `O=C(CSc1nnc2scc(-c3ccccc3)n12)N1CCN(Cc2ccccc2)CC1`, the viability in test [1] is 89%; in test [3], 89% (inactive); in test [4], 103% (inactive); in test [5] it was 78.5% (inactive); in test [6] (setting [9]) it was 70%; in test [6] (setting [10]), 78.5%. In addition, the Her2 level in test [2] is 97.5% (inactive). In test [6] (H69AR cells + 2 uM doxorubicin), the differential viability (reversal) is 8.52% (inactive). Besides, the inhibition in test [7] is -5.66% (inactive); in test [8], -0.32% (inactive).
Take `Cc1cc2c(c(=O)n1CCc1ccccc1)C(C(C)C)C(C#N)=C(N)O2` (stereo not given): the viability in test [1] was 95%; in test [3], 95% (inactive); in test [4], 93.9% (inactive); in test [5], 83.5% (inactive); in test [6] (setting [9]), 92.8%; in test [6] (setting [10]) it was 83.5%. In test [2], the Her2 level was 87% (inactive). In addition, in test [6] (H69AR cells + 2 uM doxorubicin), the differential viability (reversal) is -9.34% (inactive). Further, the values for the inhibition in test [7] and in test [8] were -4.87% (inactive) and 2.79% (inactive), respectively.
For the compound `c1c2c(cc3sc(N4CCCCC4)nc13)OCCO2`, the viability in test [1] is 98%; in test [3] it was 98% (inactive); in test [4], 87% (inactive); in test [5], 75.4% (inactive); in test [6] (setting [9]) it was 73.3%; in test [6] (setting [10]) it was 75.4%. Also, the Her2 level in test [2] is 91.5% (inactive). In test [6] (H69AR cells + 2 uM doxorubicin), the differential viability (reversal) was 2.07% (inactive). Further, the inhibition in test [7] is -4.93% (inactive); in test [8] it was 7.26% (inactive).
For `O=C(NCc1ccccc1)C1CCN(S(=O)(=O)N2CCCCCC2)CC1`, the viability in test [1] is 85%; in test [3] it was 85% (inactive); in test [4] it was 109% (inactive); in test [5] it was 96.7% (inactive); in test [6] (setting [9]), 93.1%; in test [6] (setting [10]), 96.7%. The Her2 level in test [2] is 106% (inactive). For the same compound, the differential viability (reversal) in test [6] (H69AR cells + 2 uM doxorubicin) is 3.6% (inactive). Also, the inhibition is 6.49% (inactive) in test [7] and -6.23% (inactive) in test [8].
